The source made the active and inactive calls. No cut-off for these calls is given here.
Legend:
Sus scrofa = species: Sus scrofa; assay: Inhibition of pig trypsin up to 30 uM
Procedure, shortened: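 Porcine pancreatic trypsin was run as the chymotrypsin assay: 50 mM Tris-HCl/100 mM NaCl/1 mM CaCl2, pH 7.8, with 10 min preincubation with sample in DMSO at 37 °C. Nα-benzoyl-DL-arginine-4-nitroanilide was the substrate. Absorbance at 405 nm was followed every 5 min for 30 min. Tests were done in triplicate, with PMSF as positive control.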

[1] = Inhibition of pig elastase; set-up: species or system Sus scrofa
Procedure, shortened: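 Porcine pancreatic elastase, 75 µg/mL stock in Tris-HCl pH 8.0. Enzyme was preincubated with test sample (5% DMSO final) at 30 °C for 20 min. Then N-succinyl-Ala-Ala-Ala-p-nitroanilide was added at 1.5 mM final (Km). Absorbance increase at 405 nm was read every 5 min for 30 min. Dilution series in DMSO ran from 1 mM to 100 pM, in triplicate, with PMSF as positive control.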

[2] = Inhibition of bovine alpha chymotrypsin; set-up: species or system Bos taurus
Procedure, shortened: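 Bovine pancreatic alpha-chymotrypsin, 1 mg/mL stock in 50 mM Tris-HCl/100 mM NaCl/1 mM CaCl2, pH 7.8. Enzyme was preincubated with test sample in DMSO at 37 °C for 10 min. Then N-succinyl-Gly-Gly-Phe-p-nitroanilide was added at 0.75 mM final (≈Km). Absorbance rise at 405 nm was read every 5 min for 30 min. Samples were log/2 dilutions from 1 mM to 100 pM stocks, in triplicate, with PMSF as positive control.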

| SMILES | Activity (Sus scrofa) | IC50 [1] | IC50 [2] |
| --- | --- | --- | --- |
| C/C=C1\NC(=O)[C@@H](NC(=O)[C@H](CCc2ccc(O)cc2)NC(=O)[C@H](C)NC(=O)[C@H](O)CO)[C@@H](C)OC(=O)[C@H](C(C)C)NC(=O)[C@H](Cc2ccc(O)cc2)N(C)C(=O)[C@H](Cc2ccccc2)N2C(=O)[C@H](CC[C@H]2O)NC1=O [LYNGBYASTATIN 5] | inactive | 3.2 nM | 2800 nM |
| C/C=C1\NC(=O)[C@@H](NC(=O)[C@H](CCc2ccc(O)cc2)NC(=O)[C@H](C)NC(=O)[C@H](O)COS(=O)(=O)O)[C@@H](C)OC(=O)[C@H](C(C)C)NC(=O)[C@H](Cc2ccc(O)cc2)N(C)C(=O)[C@H](Cc2ccccc2)N2C(=O)[C@H](CC[C@H]2OC)NC1=O [LYNGBYASTATIN 6] | inactive | 3.3 nM | 2500 nM |
| C/C=C1\NC(=O)[C@@H](NC(=O)[C@H](CCC(N)=O)NC(=O)CCCCC)[C@@H](C)OC(=O)[C@H](C(C)C)NC(=O)[C@H](Cc2ccc(O)cc2)N(C)C(=O)[C@H](Cc2ccccc2)N2C(=O)[C@H](CC[C@H]2O)NC1=O [LYNGBYASTATIN 7] | inactive | – | – |
| C/C=C1\NC(=O)[C@@H](NC(=O)[C@H](CCC(N)=O)NC(=O)CCC)[C@@H](C)OC(=O)[C@H](C(C)C)NC(=O)[C@H](Cc2ccc(O)cc2)N(C)C(=O)[C@H](Cc2ccccc2)N2C(=O)[C@H](CC[C@H]2O)NC1=O [SOMAMIDE B] | inactive | 9.5 nM | 4200 nM |

From ChEMBL document CHEMBL1141316, “Lyngbyastatins 5-7, potent elastase inhibitors from Floridian marine cyanobacteria, Lyngbya spp” (J Nat Prod, 2007)
